# How the values were obtained:
# [1] = Lipophilicity, log kw in methanol aqueous system at pH 3.5; type: physicochemical
# Method in brief: (§1)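 RP-HPLC on an octadecyl silica column (150 × 4.6 mm, 5 µm) at 22 ± 1 °C, flow 1.0 mL min⁻¹, UV detection at 254 nm. Mobile phase was methanol, acetonitrile or dioxane with water and 0.01 M phosphate buffer pH 3.5 containing 0.05 M DEA. log k_W was extrapolated to pure water by regression.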
# HeLa [2] = assay: Antiproliferative activity against human HeLa cells assessed as cell viability at 50 uM by MTT assay; type: functional; details: read-out: Activity
# Method in brief: (§2)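 Log-phase cells, kept in supplemented RPMI 1640 (HSF in DMEM/10% FBS) at 37 °C, 5% CO2, were exposed 24 h to 1, 50 or 100 µM compound from DMSO. They were washed, given 0.5 mg/mL MTT in HEPES buffer pH 7.4 for 45 min at 37 °C, and formazan was dissolved in DMSO and read at 570 nm. Values are % viability versus control from three independent measurements.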
# HeLa [3] = assay: Antiproliferative activity against human HeLa cells assessed as cell viability at 100 uM by MTT assay; type: functional; details: read-out: Activity; method in brief: as §2
# [4] = Antiproliferative activity against human skin fibroblast assessed as cell viability at 1 uM by MTT assay; type: cell-based; details: human skin fibroblasts, read-out: Activity; method in brief: as §2
# [5] = Lipophilicity, log kw in acetonitrile aqueous system at pH 3.5; type: physicochemical; method in brief: as §1
# [6] = Antiproliferative activity against human skin fibroblast assessed as cell viability at 100 uM by MTT assay; type: cell-based; details: human skin fibroblasts, read-out: Activity
# Method in brief: (§3)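 MTT viability assay on primary human skin fibroblasts grown in DMEM with 10% FBS and penicillin/streptomycin. Compounds were dissolved in DMSO and given at 1, 50 or 100 µM for 24 h. Cells were washed in HEPES-buffered medium (pH 7.4) and then given MTT 0.5 mg mL⁻¹ for 45 min at 37 °C. Formazan was dissolved in DMSO and read at 570 nm. Viability is % of control; three independent measurements.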
# [7] = Antiproliferative activity against human RPMI cells assessed as cell viability at 1 uM by MTT assay; type: functional; details: read-out: Activity; method in brief: as §2
# [8] = Antiproliferative activity against human skin fibroblast assessed as cell viability at 50 uM by MTT assay; type: cell-based; details: human skin fibroblasts, read-out: Activity; method in brief: as §3
# HeLa [9] = assay: Antiproliferative activity against human HeLa cells assessed as cell viability at 1 uM by MTT assay; type: functional; details: read-out: Activity; method in brief: as §2
# [10] = Antiproliferative activity against human RPMI cells assessed as cell viability at 100 uM by MTT assay; type: functional; details: read-out: Activity; method in brief: as §2
# [11] = Antiproliferative activity against human RPMI cells assessed as cell viability at 50 uM by MTT assay; type: functional; details: read-out: Activity; method in brief: as §2
# [12] = Lipophilicity, log kw in dioxane aqueous system at pH 3.5; type: physicochemical; details: buffer; method in brief: as §1
# Staphylococcus aureus [13] = assay: Antimicrobial activity against Staphylococcus aureus ATCC 25923 at 100 ug/mL by disc-diffusion method; type: functional; details: read-out: IZ
# Method in brief: (§4)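 Kirby–Bauer disc diffusion: 5 mm paper discs soaked in compound solution in DMSO (100 or 200 µg/mL; reference drugs 200 µg/mL) and laid on inoculated Mueller-Hinton agar (bacteria) or Sabouraud agar (C. albicans, Aspergillus). DMSO discs were the control. Plates ran 24 h at 35 °C. Inhibition zone diameter was scored 0–10 mm R, 11–16 mm I, 17–25 mm S; triplicate.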
# Pseudomonas aeruginosa [14] = assay: Antimicrobial activity against Pseudomonas aeruginosa ATCC 27853 at 100 ug/mL by disc-diffusion method; type: functional; details: read-out: IZ; method in brief: as §4
# [15] = system: Staphylococcus epidermidis; assay: Antimicrobial activity against Staphylococcus epidermidis at 100 ug/mL by disc-diffusion method; type: functional; details: read-out: IZ; method in brief: as §4
# Streptococcus agalactiae [16] = assay: Antimicrobial activity against Streptococcus agalactiae at 100 ug/mL by disc-diffusion method; type: functional; details: read-out: IZ; method in brief: as §4
# Candida albicans [17] = assay: Antimicrobial activity against Candida albicans ATCC 10231 at 200 ug/mL by disc-diffusion method; type: functional; details: read-out: IZ; method in brief: as §4
# Klebsiella pneumoniae [18] = assay: Antimicrobial activity against Klebsiella pneumoniae at 100 ug/mL by disc-diffusion method; type: functional; details: read-out: IZ; method in brief: as §4
# Streptococcus pyogenes [19] = assay: Antimicrobial activity against Streptococcus pyogenes at 200 ug/mL by disc-diffusion method; type: functional; details: read-out: IZ; method in brief: as §4
# Aspergillus sp. [20] = assay: Antimicrobial activity against Aspergillus sp. at 100 ug/mL by disc-diffusion method; type: functional; details: read-out: IZ; method in brief: as §4
# Proteus vulgaris [21] = assay: Antimicrobial activity against Proteus vulgaris at 200 ug/mL by disc-diffusion method; type: functional; details: read-out: IZ; method in brief: as §4
# Klebsiella aerogenes [22] = assay: Antimicrobial activity against Enterobacter aerogenes at 100 ug/mL by disc-diffusion method; type: functional; details: read-out: IZ; method in brief: as §4
# Klebsiella pneumoniae [23] = assay: Antimicrobial activity against Klebsiella pneumoniae at 200 ug/mL by disc-diffusion method; type: functional; details: read-out: IZ; method in brief: as §4
# Escherichia coli [24] = assay: Antimicrobial activity against Escherichia coli ATCC 25922 at 200 ug/mL by disc-diffusion method; type: functional; details: read-out: IZ; method in brief: as §4
# Escherichia coli [25] = assay: Antimicrobial activity against Escherichia coli ATCC 25922 at 100 ug/mL by disc-diffusion method; type: functional; details: read-out: IZ; method in brief: as §4
# [26] = system: Staphylococcus epidermidis; assay: Antimicrobial activity against Staphylococcus epidermidis at 200 ug/mL by disc-diffusion method; type: functional; details: read-out: IZ; method in brief: as §4
# Streptococcus agalactiae [27] = assay: Antimicrobial activity against Streptococcus agalactiae at 200 ug/mL by disc-diffusion method; type: functional; details: read-out: IZ; method in brief: as §4
# Klebsiella aerogenes [28] = assay: Antimicrobial activity against Enterobacter aerogenes at 200 ug/mL by disc-diffusion method; type: functional; details: read-out: IZ; method in brief: as §4
# Staphylococcus aureus [29] = assay: Antimicrobial activity against Staphylococcus aureus ATCC 25923 after 24 hrs by microdilution assay; type: functional; details: ATCC 25923, 24 h
# Aspergillus sp. [30] = assay: Antimicrobial activity against Aspergillus sp. at 200 ug/mL by disc-diffusion method; type: functional; details: read-out: IZ; method in brief: as §4
# Candida albicans [31] = assay: Antimicrobial activity against Candida albicans ATCC 10231 at 100 ug/mL by disc-diffusion method; type: functional; details: read-out: IZ; method in brief: as §4
# Proteus vulgaris [32] = assay: Antimicrobial activity against Proteus vulgaris at 100 ug/mL by disc-diffusion method; type: functional; details: read-out: IZ; method in brief: as §4
# Staphylococcus aureus [33] = assay: Antimicrobial activity against Staphylococcus aureus ATCC 25923 at 200 ug/mL by disc-diffusion method; type: functional; details: read-out: IZ; method in brief: as §4
# Streptococcus pyogenes [34] = assay: Antimicrobial activity against Streptococcus pyogenes at 100 ug/mL by disc-diffusion method; type: functional; details: read-out: IZ; method in brief: as §4
# Pseudomonas aeruginosa [35] = assay: Antimicrobial activity against Pseudomonas aeruginosa ATCC 27853 at 200 ug/mL by disc-diffusion method; type: functional; details: read-out: IZ; method in brief: as §4
compound,measurement,setting,value
COc1ccc(N2CCn3cnnc32)cc1,logKw,[1],1.87
same,viability at 50 µM,HeLa [2],91.7%
same,viability at 100 µM,HeLa [3],80.6%
same,viability at 1 µM,[4],105%
same,logKw,[5],1.56
same,viability at 100 µM,[6],89.3%
same,viability at 1 µM,[7],102%
same,viability at 50 µM,[8],95.2%
same,viability at 1 µM,HeLa [9],93%
same,viability at 100 µM,[10],91.3%
same,viability at 50 µM,[11],96.5%
same,logKw,[12],1.22
Clc1ccc(OCc2nnc3n2CCN3c2ccc(Cl)cc2)cc1,logKw,[1],4.38
same,viability at 50 µM,HeLa [2],56.3%
same,viability at 100 µM,HeLa [3],52.4%
same,viability at 1 µM,[4],88.7%
same,logKw,[5],3.23
same,viability at 100 µM,[6],16.2%
same,viability at 1 µM,[7],60.1%
same,viability at 50 µM,[8],63.8%
same,viability at 1 µM,HeLa [9],63.2%
same,viability at 100 µM,[10],34%
same,viability at 50 µM,[11],34.5%
same,logKw,[12],3.41
c1ccc(OCc2nnc3n2CCN3c2ccccc2)cc1,logKw,[1],1.62
same,viability at 50 µM,HeLa [2],71.1%
same,viability at 100 µM,HeLa [3],70.3%
same,viability at 1 µM,[4],91.7%
same,logKw,[5],1.37
same,viability at 100 µM,[6],83%
same,viability at 1 µM,[7],104%
same,viability at 50 µM,[8],87.6%
same,viability at 1 µM,HeLa [9],85.3%
same,viability at 100 µM,[10],101%
same,viability at 50 µM,[11],99%
same,logKw,[12],1.78
Cc1cc(Cl)ccc1OCc1nnc2n1CCN2c1ccc(Cl)cc1,logKw,[1],4.61
same,viability at 50 µM,HeLa [2],71.8%
same,viability at 100 µM,HeLa [3],71%
same,viability at 1 µM,[4],79.5%
same,logKw,[5],3.7
same,viability at 100 µM,[6],71%
same,viability at 1 µM,[7],46.4%
same,viability at 50 µM,[8],74%
same,viability at 1 µM,HeLa [9],92.1%
same,viability at 100 µM,[10],31.1%
same,viability at 50 µM,[11],32.4%
same,logKw,[12],3.87
Cc1ccc(N2CCn3c(COc4ccc(Cl)cc4C)nnc32)cc1,zone of inhibition at 100 µg/mL,Staphylococcus aureus [13],11 mm
same,zone of inhibition at 100 µg/mL,Pseudomonas aeruginosa [14],0 mm
same,zone of inhibition at 100 µg/mL,[15],11 mm
same,zone of inhibition at 100 µg/mL,Streptococcus agalactiae [16],0 mm
same,logKw,[1],1.58
same,viability at 50 µM,HeLa [2],75.2%
same,zone of inhibition at 200 µg/mL,Candida albicans [17],0 mm
same,viability at 100 µM,HeLa [3],75.6%
same,viability at 1 µM,[4],74.9%
same,zone of inhibition at 100 µg/mL,Klebsiella pneumoniae [18],0 mm
same,zone of inhibition at 200 µg/mL,Streptococcus pyogenes [19],0 mm
same,zone of inhibition at 100 µg/mL,Aspergillus sp. [20],0 mm
same,logKw,[5],1
same,viability at 100 µM,[6],62.1%
same,zone of inhibition at 200 µg/mL,Proteus vulgaris [21],0 mm
same,viability at 1 µM,[7],85.5%
same,zone of inhibition at 100 µg/mL,Klebsiella aerogenes [22],0 mm
same,zone of inhibition at 200 µg/mL,Klebsiella pneumoniae [23],0 mm
same,viability at 50 µM,[8],56.9%
same,zone of inhibition at 200 µg/mL,Escherichia coli [24],0 mm
same,zone of inhibition at 100 µg/mL,Escherichia coli [25],0 mm
same,viability at 1 µM,HeLa [9],95.1%
same,zone of inhibition at 200 µg/mL,[26],17 mm
same,zone of inhibition at 200 µg/mL,Streptococcus agalactiae [27],0 mm
same,zone of inhibition at 200 µg/mL,Klebsiella aerogenes [28],0 mm
same,MIC,Staphylococcus aureus [29],44 µM
same,zone of inhibition at 200 µg/mL,Aspergillus sp. [30],0 mm
same,zone of inhibition at 100 µg/mL,Candida albicans [31],0 mm
same,zone of inhibition at 100 µg/mL,Proteus vulgaris [32],0 mm
same,viability at 100 µM,[10],25.4%
same,zone of inhibition at 200 µg/mL,Staphylococcus aureus [33],17 mm
same,zone of inhibition at 100 µg/mL,Streptococcus pyogenes [34],0 mm
same,viability at 50 µM,[11],27.7%
same,logKw,[12],1.1
same,zone of inhibition at 200 µg/mL,Pseudomonas aeruginosa [35],0 mm

# From ChEMBL document CHEMBL1149773, “Synthesis, determination of the lipophilicity, anticancer and antimicrobial properties of some fused 1,2,4-triazole derivatives” (Eur J Med Chem, 2008)
